Source: ChEMBL document CHEMBL1139880, “Potent and selective agonists of human melanocortin receptor 5: cyclic analogues of alpha-melanocyte-stimulating hormone” (J Med Chem, 2007)
Values belong to the compound of their own block, whether it stands above or below them. Starred links: 1 amine or outer side, 2 acyl side, 3 side chain; linkers in the order of their positions; H or OH if unused. Positions of bridges follow the written chain, without caps; N, C: chain ends. Non-standard residues stand in square brackets, D forms with d. Residues, ends and D or L forms follow the SMILES beside them. ξ: configuration not given here. X7 = O=C([C@H](Cc1ccc(Cc2ccccc2)cc1)N[*:1])[*:2]; X4 = O=C([C@H](CC1CCC(C2CCCCC2)CC1)N[*:1])[*:2]; Oic(3aξ,7aξ) = O=C(O)[C@@H]1CC2CCCCC2N1; X3 = O=C([C@H]1CC2CCCCC2N1[*:1])[*:2]; Pip = O=C(O)[C@@H]1CCCCN1; Nle = CCCC[C@H](N)C(=O)O

How the values were obtained:
Melanocortin receptor 4 [1] = target: T1, Melanocortin receptor 4 (Homo sapiens, UniProt P32245); assay: Agonist activity at human MC4R expressed in CHO cells assessed as cAMP accumulation at 1 uM relative to [125I]NDPalphaMSH; format: functional, cell-based
T1 sequence (P32245 whole entry): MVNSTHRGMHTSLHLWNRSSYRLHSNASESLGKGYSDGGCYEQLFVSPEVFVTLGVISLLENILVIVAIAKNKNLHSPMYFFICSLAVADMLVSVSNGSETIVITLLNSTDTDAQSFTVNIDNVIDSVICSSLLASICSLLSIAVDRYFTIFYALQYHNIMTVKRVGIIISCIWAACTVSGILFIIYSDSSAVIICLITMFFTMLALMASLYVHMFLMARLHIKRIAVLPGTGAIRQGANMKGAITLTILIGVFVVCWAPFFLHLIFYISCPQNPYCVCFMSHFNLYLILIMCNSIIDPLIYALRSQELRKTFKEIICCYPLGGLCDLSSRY

Melanocortin receptor 3 [2] = target: T2, Melanocortin receptor 3 (Homo sapiens, UniProt P41968); assay: Agonist activity at human MC3R expressed in CHO cells assessed as cAMP accumulation at 1 uM relative to [125I]NDPalphaMSH; format: functional, cell-based
T2 sequence (P41968 whole entry): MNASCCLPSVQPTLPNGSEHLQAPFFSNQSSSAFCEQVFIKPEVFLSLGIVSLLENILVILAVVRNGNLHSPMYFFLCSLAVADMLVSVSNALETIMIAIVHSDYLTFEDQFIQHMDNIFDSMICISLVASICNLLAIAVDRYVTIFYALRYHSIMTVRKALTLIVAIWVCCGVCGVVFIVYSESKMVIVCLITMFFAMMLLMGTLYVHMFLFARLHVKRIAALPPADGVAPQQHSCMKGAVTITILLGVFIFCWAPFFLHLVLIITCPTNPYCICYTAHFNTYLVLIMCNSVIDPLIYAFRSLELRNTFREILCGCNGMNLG

Melanocortin receptor 3 [3] = target: T2, Melanocortin receptor 3; assay: Agonist activity at human MC3R expressed in CHO cells assessed as cAMP accumulation at 10 uM relative to [125I]NDPalphaMSH; format: functional, cell-based
Melanocortin receptor 4 [4] = target: T1, Melanocortin receptor 4; assay: Agonist activity at human MC4R expressed in CHO cells assessed as cAMP accumulation at 10 uM relative to [125I]NDPalphaMSH; format: functional, cell-based
Melanocortin receptor 4 [5] = target: T1, Melanocortin receptor 4; assay: Agonist activity at human MC4R expressed in CHO cells assessed as cAMP accumulation at 2 uM relative to [125I]NDPalphaMSH; format: functional, cell-based; conditions: filed as partial agonist
[6] = target: Melanocortin receptor (M4 and M5) (Homo sapiens) (UniProt P32245+P33032); assay: Selectivity for human cloned MC5R over human cloned MC4R; format: protein assay
Sequence of Melanocortin receptor (M4 and M5) (Homo sapiens) (P32245 whole entry, looked up): as the sequence (P32245 whole entry) above
Sequence of Melanocortin receptor (M4 and M5) (Homo sapiens) (P33032 whole entry, looked up): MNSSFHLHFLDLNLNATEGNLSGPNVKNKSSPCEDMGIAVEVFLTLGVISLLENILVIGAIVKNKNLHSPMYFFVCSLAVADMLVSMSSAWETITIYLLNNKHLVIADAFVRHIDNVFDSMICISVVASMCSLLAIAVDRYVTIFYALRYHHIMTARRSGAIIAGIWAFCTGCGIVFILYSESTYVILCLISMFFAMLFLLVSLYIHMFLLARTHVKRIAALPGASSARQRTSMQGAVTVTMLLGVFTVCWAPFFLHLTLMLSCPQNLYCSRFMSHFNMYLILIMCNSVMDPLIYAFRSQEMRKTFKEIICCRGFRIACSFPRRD

Homo sapiens [7] = organism: Homo sapiens; assay: Selectivity for human cloned MC5R over human cloned MC3R
Melanocortin receptor 3 [8] = target: T2, Melanocortin receptor 3; assay: Agonist activity at human MC3R expressed in CHO cells assessed as cAMP accumulation at 2 uM relative to [125I]NDPalphaMSH; format: functional, cell-based
Homo sapiens [9] = organism: Homo sapiens; assay: Selectivity for human cloned MC5R over human cloned MC1bR
[10] = target: T3, Melanocyte-stimulating hormone receptor (Homo sapiens, UniProt Q01726); assay: Agonist activity at human melanocortin receptor 1b expressed in CHO cells assessed as cAMP accumulation at 1 uM relative to [125I]NDPalphaMSH; format: functional, cell-based
Target sequence in this assay (Q01726 whole entry, looked up): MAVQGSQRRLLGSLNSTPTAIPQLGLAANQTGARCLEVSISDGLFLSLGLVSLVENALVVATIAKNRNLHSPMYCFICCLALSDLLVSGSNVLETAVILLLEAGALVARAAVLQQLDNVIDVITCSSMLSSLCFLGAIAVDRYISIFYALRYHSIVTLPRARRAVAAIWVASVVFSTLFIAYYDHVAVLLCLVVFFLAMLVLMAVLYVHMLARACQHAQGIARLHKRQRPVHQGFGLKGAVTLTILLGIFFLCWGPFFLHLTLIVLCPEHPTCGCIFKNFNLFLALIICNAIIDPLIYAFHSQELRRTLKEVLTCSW

Melanocortin receptor 3 [11] = target: T2, Melanocortin receptor 3; assay: Agonist activity at human MC3R expressed in CHO cells assessed as cAMP accumulation at […] relative to [125I]NDPalphaMSH; format: functional, cell-based
Melanocortin receptor 4 [12] = target: T1, Melanocortin receptor 4; assay: Agonist activity at human MC4R expressed in CHO cells assessed as cAMP accumulation at […] relative to [125I]NDPalphaMSH
Melanocortin receptor 4 [13] = target: T1, Melanocortin receptor 4; assay: Agonist activity at human MC4R expressed in CHO cells assessed as cAMP accumulation at […] relative to [125I]NDPalphaMSH; format: functional, cell-based; conditions: filed as partial agonist
Melanocortin receptor 4 [14] = target: T1, Melanocortin receptor 4; assay: Inhibition of human cloned MC4R expressed in CHO cells at 2 uM relative to [125I]NDPalphaMSH; format: cell-based
Melanocortin receptor 5 [15] = target: T4, Melanocortin receptor 5 (Homo sapiens, UniProt P33032); assay: Agonist activity at human MC5R expressed in CHO cells assessed as cAMP accumulation; format: functional, cell-based; conditions: cho
T4 sequence (P33032 whole entry): as the sequence (P33032 whole entry, looked up) above

Melanocortin receptor 3 [16] = target: T2, Melanocortin receptor 3; assay: Agonist activity at human MC3R expressed in CHO cells assessed as cAMP accumulation; format: functional, cell-based; conditions: cho
Outline: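 Dissociated CHO cells were spun 5 min and resuspended in Earle's balanced salt solution with 10 mM HEPES pH 7.5, 5 mM MgCl2, 1 mM glutamine and 1 mg/mL BSA. They were incubated 40 min at room temperature with compound (0.003–5000 nM) plus 0.6 mM IBMX, then lysed with 0.1 M HCl. cAMP was measured by Flashplate cAMP assay.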

Melanocortin receptor 3 [17] = target: T2, Melanocortin receptor 3; assay: Displacement of [125I]NDPalphaMSH from human cloned MC3R expressed in CHO cells; format: cell-based; conditions: cho
[18] = target: T3, Melanocyte-stimulating hormone receptor; assay: Displacement of [125I]NDPalphaMSH from human cloned melanocortin receptor 1b expressed in CHO cells; format: cell-based; conditions: cho
Target sequence in this assay (Q01726 whole entry): as the sequence (Q01726 whole entry, looked up) above

Melanocortin receptor 5 [19] = target: T4, Melanocortin receptor 5; assay: Displacement of [125I]NDPalphaMSH from human cloned MC5R expressed in CHO cells; format: cell-based; conditions: cho
Melanocortin receptor 3 [20] = target: T2, Melanocortin receptor 3; assay: Agonist activity at human MC3R expressed in CHO cells assessed as cAMP accumulation at 5 uM relative to [125I]NDPalphaMSH; format: functional, cell-based
Melanocortin receptor 4 [21] = target: T1, Melanocortin receptor 4; assay: Agonist activity at human MC4R expressed in CHO cells assessed as cAMP accumulation at 5 uM relative to [125I]NDPalphaMSH; format: functional, cell-based; conditions: filed as agonist
[22] = target: T3, Melanocyte-stimulating hormone receptor; assay: Agonist activity at human melanocortin receptor 1b expressed in CHO cells assessed as cAMP accumulation relative to [125I]NDPalphaMSH; format: functional, cell-based
Target sequence in this assay (Q01726 whole entry, looked up): as above

- Activity (Melanocortin receptor 4 [1]; filed as partial agonist): 43%
- Activity (Melanocortin receptor 3 [2]): 1%
SMILES: CCCC[C@H](NC(C)=O)C(=O)N[C@H]1CC(=O)NCCCC[C@@H](C(N)=O)NC(=O)[C@H](Cc2c[nH]c3ccccc23)NC(=O)[C@@H]2CCCCN2C(=O)[C@H](Cc2ccc(-c3ccccc3)cc2)NC(=O)[C@H](C2CCCCC2)NC1=O

- Activity (Melanocortin receptor 4 [5]): 40%
- Ratio IC50 [6]: > 5000
- Ratio IC50 (Homo sapiens [7]): > 5000
- Activity (Melanocortin receptor 3 [8]): 5%
- Ratio IC50 (Homo sapiens [9]): > 5000
SMILES: CCCC[C@H](NC(C)=O)C(=O)N[C@H]1CC(=O)NCCCC[C@@H](C(N)=O)NC(=O)[C@H](Cc2c[nH]c3ccccc23)NC(=O)[C@@H]2CCCCN2C(=O)[C@H](Cc2ccc(-c3ccccc3)cc2)NC(=O)[C@@H]2CC3CCCCC3N2C1=O (stereo partly drawn)

- Activity (Melanocortin receptor 3 [20]): 1%
- Ratio IC50 [6]: 470
- Activity (Melanocortin receptor 4 [21]): 97%
- Ratio IC50 (Homo sapiens [7]): 440
- Ratio IC50 (Homo sapiens [9]): 780
SMILES: CCCC[C@H](NC(C)=O)C(=O)N[C@H]1CC(=O)NCCCC[C@@H](C(N)=O)NC(=O)[C@H](Cc2c[nH]c3ccccc23)NC(=O)[C@@H]2CCCN2C(=O)[C@H](Cc2ccc(-c3ccccc3)cc2)NC(=O)[C@@H]2CC3CCCCC3N2C1=O (stereo partly drawn)

- Activity [22]: 33%
- Activity (Melanocortin receptor 4 [1]; filed as agonist): 77%
- Ratio IC50 (Homo sapiens [9]): 670
- Activity (Melanocortin receptor 3 [2]): 3%
SMILES: CCCC[C@H](NC(C)=O)C(=O)N[C@H]1CC(=O)NCCCC[C@@H](C(N)=O)NC(=O)[C@H](Cc2c[nH]c3ccccc23)NC(=O)[C@@H]2CCCCN2C(=O)[C@H](Cc2ccc(-c3ccccc3)cc2)NC(=O)[C@H](C(C)C)NC1=O

- Ratio IC50 [6]: 1060
- Activity (Melanocortin receptor 4 [1]): 9%
- Ratio IC50 (Homo sapiens [7]): 1800
- Activity (Melanocortin receptor 3 [8]): 8%
- Ratio IC50 (Homo sapiens [9]): 430
SMILES: CCCC[C@H](NC(C)=O)C(=O)N[C@H]1CC(=O)NCCCC[C@@H](C(N)=O)NC(=O)[C@H](Cc2c[nH]c3ccccc23)NC(=O)[C@@H]2CCCCN2C(=O)[C@H](Cc2ccc(-c3ccccc3)cc2)NC(=O)[C@@H]2CCCN2C1=O

The next lines start with the compound.

SMILES: CCCC[C@H](NC(C)=O)C(=O)N[C@H]1CC(=O)NCCCC[C@@H](C(N)=O)NC(=O)[C@H](Cc2cc3ccccc3[nH]2)NC(=O)[C@@H]2CCCN2C(=O)[C@@H](Cc2ccccc2)NC(=O)[C@H](Cc2cnc[nH]2)NC1=O
- Activity (Melanocortin receptor 3 [3]): 2%
- Activity (Melanocortin receptor 4 [4]): 6%

SMILES: CCCC[C@H](NC(C)=O)C(=O)N[C@H]1CC(=O)NCCCC[C@@H](C(N)=O)NC(=O)[C@H](Cc2c[nH]c3ccccc23)NC(=O)[C@@H]2CCCCN2C(=O)[C@H](Cc2ccc(Cc3ccccc3)cc2)NC(=O)[C@@H]2CC3CCCCC3N2C1=O (stereo partly drawn) (Ac-[Nle]D[Oic(3aξ,7aξ)][X7][Pip]WK-NH2; lactam 2-7)
- Activity [10]: 3%
- Activity (Melanocortin receptor 3 [2]): 2%

SMILES: CCCC[C@H](NC(C)=O)C(=O)N[C@H]1CC(=O)NCCCC[C@@H](C(N)=O)NC(=O)[C@H](Cc2c[nH]c3ccccc23)NC(=O)[C@@H]2CCCCN2C(=O)[C@H](Cc2ccc(-c3ccccc3)cc2)NC(=O)[C@@H]2Cc3ccccc3CN2C1=O
- Ratio IC50 [6]: 260
- Activity (Melanocortin receptor 3 [11]): 10%
- Ratio IC50 (Homo sapiens [7]): 1440
- Ratio IC50 (Homo sapiens [9]): 260
- Activity (Melanocortin receptor 4 [12]): 0%

SMILES: CCCC[C@H](NC(C)=O)C(=O)N[C@H]1CC(=O)NCCCC[C@@H](C(N)=O)NC(=O)[C@H](Cc2c[nH]c3ccccc23)NC(=O)[C@@H]2CCCCN2C(=O)[C@H](Cc2ccc(-c3ccccc3)cc2)NC(=O)[C@H](c2ccccc2)NC1=O
- Activity [10]: 16%
- Activity (Melanocortin receptor 4 [1]; filed as agonist): 72%
- Activity (Melanocortin receptor 3 [2]): 0%

SMILES: CCCC[C@H](NC(C)=O)C(=O)N[C@H]1CC(=O)NCCCC[C@@H](C(N)=O)NC(=O)[C@H](Cc2c[nH]c3ccccc23)NC(=O)[C@@H]2CCCCN2C(=O)[C@H](Cc2ccc(-c3ccccc3)cc2)NC(=O)[C@H](Cc2c[nH]cn2)NC1=O
- Ratio IC50 [6]: 790
- Ratio IC50 (Homo sapiens [7]): 1940
- Activity (Melanocortin receptor 4 [13]): 41%
- Ratio IC50 (Homo sapiens [9]): 8

SMILES: CCCC[C@H](NC(C)=O)C(=O)N[C@H]1CC(=O)NCCCC[C@@H](C(N)=O)NC(=O)[C@H](Cc2c[nH]c3ccccc23)NC(=O)[C@@H]2CCCCN2C(=O)[C@H](CC2CCC(C3CCCCC3)CC2)NC(=O)[C@H]2CC3CCCCC3N2C1=O (stereo partly drawn) (Ac-[Nle]D[X3][X4][Pip]WK-NH2; lactam 2-7)
- inhibition (Melanocortin receptor 4 [14]): 25%
- Activity [10]: 13%
- EC50 (Melanocortin receptor 5 [15]): > 500 nM
- EC50 (Melanocortin receptor 3 [16]): > 500 nM
- Activity (Melanocortin receptor 4 [1]; filed as partial agonist): 39%
- IC50 (Melanocortin receptor 3 [17]): > 1000 nM
- IC50 [18]: 1300 nM (antagonist)
- Ratio IC50 (Homo sapiens [9]): 1.8
- IC50 (Melanocortin receptor 5 [19]): 700 nM (antagonist)

SMILES: CCCC[C@H](NC(C)=O)C(=O)N[C@H]1CC(=O)NCCCC[C@@H](C(N)=O)NC(=O)[C@H](Cc2c[nH]c3ccccc23)NC(=O)[C@@H]2CCCN2C(=O)[C@H](Cc2ccc(-c3ccccc3)cc2)NC(=O)[C@@H]2CCCN2C1=O
- Ratio IC50 [6]: 340
- Activity (Melanocortin receptor 3 [11]): 2%
- Ratio IC50 (Homo sapiens [7]): 217
- Activity (Melanocortin receptor 4 [4]; filed as partial agonist): 40%
- Ratio IC50 (Homo sapiens [9]): 720

SMILES: CCCC[C@H](NC(C)=O)C(=O)N[C@H]1CC(=O)NCCCC[C@@H](C(N)=O)NC(=O)[C@H](Cc2cc3ccccc3[nH]2)NC(=O)[C@@H]2CCCN2C(=O)[C@H](Cc2ccccc2)NC(=O)[C@H](Cc2cnc[nH]2)NC1=O
- Activity (Melanocortin receptor 3 [3]): 5%
- Activity (Melanocortin receptor 4 [4]): 7%
